From paper PMC7932937 (Clinical Pharmacokinetics, 2020)
Like-named read-outs stand apart in the source and are kept apart here.

Tests used:
[1] = system: baseline non-HDL-cholesterol; assay: Covariate analysis on baseline non-HDL-cholesterol in the PK/PD model; format: in vivo, people living with HIV; settings: coadministration, final PK/PD model covariate
How it was run: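 Indirect-response model linked to the final population PK model (plasma rosuvastatin by UHPLC-MS/MS; daily doses 5–20 mg). Drug inhibits kin, with kout = kin/baseline. Covariates (ARV regimen, comedications, diabetes, weight, AST, ALT, age) were tested on baseline only, by stepwise forward inclusion and backward deletion. Continuous covariates were median-centred (linear or allometric), categorical ones coded 0/1. Cholesterol was measured enzymatically (cholesterol oxidase).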

[2] = Population pharmacokinetic model; format: in vivo, people living with HIV
How it was run: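 Adults with HIV on rosuvastatin 5–20 mg daily. Plasma came from a rich-sampling study and from sparse samples at cohort visits, 0.2–38.5 h post-dose, and was assayed by UHPLC-MS/MS. Models tested one or two compartments with first-order, zero-order or mixed absorption. Absorption parameters were fixed from the rich data. Between-subject variability was log-normal; residual error additive on the log scale. Covariate thresholds: ΔOFV 3.84 forward, 7.88 backward.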

[3] = cited from earlier work
[4] = literature values ref 12, 26, 27; cited from earlier work
[5] = estimated from full PK profiles (rich sampling), without variability
[6] = coadministered with cobicistat-boosted darunavir ref 20
[7] = coadministered with ritonavir-boosted atazanavir ref 19
[8] = coadministered with ritonavir-boosted darunavir ref 9
[9] = coadministered with ritonavir-boosted lopinavir ref 30

Cl decrease with boosted PIs that the study was powered to rule out ([2]; coadministered boosted PIs, univariate analysis) [%] | absorption rate constant [2, 5] [h⁻¹] | duration of zero-order absorption [2, 5] [h] | increase in rosuvastatin Vc ([2]; in women, univariate testing, not significant in multivariate analysis) | SMILES | decrease in the baseline non-HDL-cholesterol value [1] [%] | increase in rosuvastatin AUC0–24 [3, 6] [%] | increase in rosuvastatin Cmax [3, 6] [%] | increase in rosuvastatin AUC0–24 [3, 7] [%] | increase in rosuvastatin Cmax [3, 7] [%] | increase in rosuvastatin AUC0–24 [3, 8] [%] | increase in rosuvastatin Cmax [3, 8] [%] | increase in rosuvastatin AUC0–24 [3, 9] [%] | increase in rosuvastatin Cmax [3, 9] [%] | volume of distributions [4] [L]
 |  |  |  | Cc1cc(C#N)cc(C)c1Oc1nc(Nc2ccc(C#N)cc2)nc(N)c1Br [etravirine] | 14 |  |  |  |  |  |  |  |  | 
≤ 22 | 0.306 | 0.461 | three-fold | CC(C)c1nc(N(C)S(C)(=O)=O)nc(-c2ccc(F)cc2)c1/C=C/[C@@H](O)C[C@@H](O)CC(=O)O [rosuvastatin] |  | 93 | 277 | 213 | 600 | 48 | 143 | 110 | 370 | 1255 to 4870
